According to ChEMBL document CHEMBL4819122, “Novel 4-(piperazin-1-yl)quinolin-2(1H)-one bearing thiazoles with antiproliferative activity through VEGFR-2-TK inhibition” (Bioorg Med Chem, 2021):

Legend:
Type in all cases: functional
Conditions in all cases: read-out: GI
[1] = system: CCRF-CEM; experiment: Cytotoxicity against human CCRF-CEM assessed as growth inhibition at 10 uM by NCI protocol relative to control
Procedure, shortened: (§1)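 Run by NCI as a single-dose screen at 10 μM across the sixty-cell-line panel, which covers nine human tumour tissue types. The read-out is percent growth inhibition of treated cells relative to untreated cells.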

[2] = system: HL-60; experiment: Cytotoxicity against human HL60 assessed as growth inhibition at 10 uM by NCI protocol relative to control; procedure, shortened: as §1
[3] = system: K562; experiment: Cytotoxicity against human K-562 assessed as growth inhibition at 10 uM by NCI protocol relative to control; procedure, shortened: as §1
[4] = system: MOLT-4; experiment: Cytotoxicity against human MOLT-4 assessed as growth inhibition at 10 uM by NCI protocol relative to control; procedure, shortened: as §1
[5] = system: RPMI-8226; experiment: Cytotoxicity against human RPMI-8226 assessed as growth inhibition at 10 uM by NCI protocol relative to control; procedure, shortened: as §1
[6] = system: SR; experiment: Cytotoxicity against human SR assessed as growth inhibition at 10 uM by NCI protocol relative to control
Procedure, shortened: (§2)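 Run by the NCI under its standard protocol: one dose of 10 μM against a sixty-line panel from nine human tumour tissues. Result given as percent growth inhibition of treated cells relative to untreated cells.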

[7] = system: A549; experiment: Cytotoxicity against human A549 assessed as growth inhibition at 10 uM by NCI protocol relative to control; procedure, shortened: as §1
[8] = system: EKVX; experiment: Cytotoxicity against human EKVX assessed as growth inhibition at 10 uM by NCI protocol relative to control; procedure, shortened: as §1
[9] = system: HOP-92; experiment: Cytotoxicity against human HOP-92 assessed as growth inhibition at 10 uM by NCI protocol relative to control; procedure, shortened: as §1
[10] = system: NCI-H23; experiment: Cytotoxicity against human NCI-H23 assessed as growth inhibition at 10 uM by NCI protocol relative to control; procedure, shortened: as §1
[11] = system: NCI-H322M; experiment: Cytotoxicity against human NCI-H322M assessed as growth inhibition at 10 uM by NCI protocol relative to control; procedure, shortened: as §1
[12] = system: NCI-H460; experiment: Cytotoxicity against human NCI-H460 assessed as growth inhibition at 10 uM by NCI protocol relative to control; procedure, shortened: as §1
[13] = system: NCI-H522; experiment: Cytotoxicity against human NCI-H522 assessed as growth inhibition at 10 uM by NCI protocol relative to control; procedure, shortened: as §1
[14] = system: HCC 2998; experiment: Cytotoxicity against human HCC-2998 assessed as growth inhibition at 10 uM by NCI protocol relative to control; procedure, shortened: as §1
[15] = system: HCT-116; experiment: Cytotoxicity against human HCT-116 assessed as growth inhibition at 10 uM by NCI protocol relative to control; procedure, shortened: as §1
[16] = system: HCT-15; experiment: Cytotoxicity against human HCT-15 assessed as growth inhibition at 10 uM by NCI protocol relative to control; procedure, shortened: as §1
[17] = system: HT-29; experiment: Cytotoxicity against human HT29 assessed as growth inhibition at 10 uM by NCI protocol relative to control; procedure, shortened: as §1
[18] = system: SW-620; experiment: Cytotoxicity against human SW-620 assessed as growth inhibition at 10 uM by NCI protocol relative to control; procedure, shortened: as §2
[19] = system: SF-295; experiment: Cytotoxicity against human SF-295 assessed as growth inhibition at 10 uM by NCI protocol relative to control; procedure, shortened: as §1
[20] = system: SF-539; experiment: Cytotoxicity against human […] assessed as growth inhibition at 10 uM by NCI protocol relative to control; procedure, shortened: as §1
[21] = system: SNB-19; experiment: Cytotoxicity against human SNB-19 assessed as growth inhibition at 10 uM by NCI protocol relative to control; procedure, shortened: as §2
[22] = system: SNB-75; experiment: Cytotoxicity against human SNB-75 assessed as growth inhibition at 10 uM by NCI protocol relative to control; procedure, shortened: as §2
[23] = system: U-251; experiment: Cytotoxicity against human U251 assessed as growth inhibition at 10 uM by NCI protocol relative to control; procedure, shortened: as §2
[24] = system: LOX IMVI; experiment: Cytotoxicity against human LOX IMVI assessed as growth inhibition at 10 uM by NCI protocol relative to control; procedure, shortened: as §1
[25] = system: Malme-3M; experiment: Cytotoxicity against human MALME-3M assessed as growth inhibition at 10 uM by NCI protocol relative to control; procedure, shortened: as §1
[26] = system: M14; experiment: Cytotoxicity against human M14 assessed as growth inhibition at 10 uM by NCI protocol relative to control; procedure, shortened: as §1

COc1ccc(-c2csc(NC(=O)CN3CCN(c4cc(=O)[nH]c5ccc(F)cc45)CC3)n2)cc1
inhibition of growth at 10 µM [1]: 29.8% | inhibition of growth at 10 µM [2]: 23.5% | inhibition of growth at 10 µM [3]: 30.1% | inhibition of growth at 10 µM [4]: 46.7% | inhibition of growth at 10 µM [5]: 40.9% | inhibition of growth at 10 µM [6]: 34.7% | inhibition of growth at 10 µM [7]: 29.5% | inhibition of growth at 10 µM [8]: 24.9% | inhibition of growth at 10 µM [9]: 25.4% | inhibition of growth at 10 µM [10]: 16.6% | inhibition of growth at 10 µM [11]: 12.6% | inhibition of growth at 10 µM [12]: 12.5% | inhibition of growth at 10 µM [13]: 21.6% | inhibition of growth at 10 µM [14]: 15.8% | inhibition of growth at 10 µM [15]: 15.9% | inhibition of growth at 10 µM [16]: 26.6% | inhibition of growth at 10 µM [17]: 22.1% | inhibition of growth at 10 µM [18]: 34.6% | inhibition of growth at 10 µM [19]: 17.5% | inhibition of growth at 10 µM [20]: 30.5% | inhibition of growth at 10 µM [21]: 15.3% | inhibition of growth at 10 µM [22]: 23.9% | inhibition of growth at 10 µM [23]: 30.3% | inhibition of growth at 10 µM [24]: 20.8% | inhibition of growth at 10 µM [25]: 33.6% | inhibition of growth at 10 µM [26]: 19.2%
